Biological target: T1, Serine/threonine-protein kinase B-raf (Homo sapiens, UniProt P15056, V600E)
Test: Inhibition of Braf V600E mutant-mediated Erk phosphorylation in human SK-MEL-28 cells after 4 hrs by Western blot analysis
Format: cell-based
Details: not given

T1 sequence (P15056 2-766 V600E limits assumed): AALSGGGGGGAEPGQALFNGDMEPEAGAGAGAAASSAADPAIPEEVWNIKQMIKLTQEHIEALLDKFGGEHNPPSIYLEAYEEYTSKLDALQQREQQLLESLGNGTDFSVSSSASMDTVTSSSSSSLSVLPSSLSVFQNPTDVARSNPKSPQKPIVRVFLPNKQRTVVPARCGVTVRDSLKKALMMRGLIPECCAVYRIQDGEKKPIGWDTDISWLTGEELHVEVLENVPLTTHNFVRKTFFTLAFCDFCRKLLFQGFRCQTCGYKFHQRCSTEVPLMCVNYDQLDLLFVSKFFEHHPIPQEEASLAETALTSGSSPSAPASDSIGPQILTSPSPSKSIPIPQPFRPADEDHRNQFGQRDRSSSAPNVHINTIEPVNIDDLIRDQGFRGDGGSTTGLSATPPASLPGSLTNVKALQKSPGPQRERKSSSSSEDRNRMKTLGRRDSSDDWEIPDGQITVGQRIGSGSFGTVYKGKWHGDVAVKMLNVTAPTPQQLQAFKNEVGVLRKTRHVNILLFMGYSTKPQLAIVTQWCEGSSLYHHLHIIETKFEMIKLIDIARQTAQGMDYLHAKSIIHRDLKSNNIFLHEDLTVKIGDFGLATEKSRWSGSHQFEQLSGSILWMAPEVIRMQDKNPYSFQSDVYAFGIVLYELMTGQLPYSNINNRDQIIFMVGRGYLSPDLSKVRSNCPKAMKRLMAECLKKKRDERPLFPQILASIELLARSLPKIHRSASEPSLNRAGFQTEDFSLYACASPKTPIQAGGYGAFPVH

EC50	SMILES
> 10000 nM	CNC(=O)c1cc(Oc2ccc3nc(Nc4cccc(Br)c4)ncc3c2)ccn1
> 10000 nM	O=C(NCCO)c1cc(Oc2ccc3nc(Nc4ccc(Br)cc4)ncc3c2)ccn1
> 10000 nM	CNC(=O)c1cc(Oc2ccc3nc(Nc4cccc(OC(F)(F)F)c4)ncc3c2)ccn1
> 10000 nM	CNC(=O)c1cc(Oc2ccc3nc(Nc4ccc(Oc5ccccc5)cc4)ncc3c2)ccn1
> 10000 nM	CNC(=O)c1cc(Oc2ccc3nc(Nc4cccc(C(F)(F)F)c4)ncc3c2)ccn1
> 10000 nM	CNC(=O)c1cc(Oc2ccc3nc(Nc4ccc(C(F)(F)F)cc4)ncc3c2)ccn1

Second part, the compound before the results:

SMILES	EC50
CNC(=O)c1cc(Oc2ccc3nc(Nc4cccc(C(C)(C)C)c4)ncc3c2)ccn1	> 10000 nM
CNC(=O)c1cc(Oc2ccc3nc(Nc4ccc(-c5cccnc5)cc4)ncc3c2)ccn1	> 10000 nM
CCc1ccccc1Nc1ncc2cc(Oc3ccnc(C(=O)NC)c3)ccc2n1	> 10000 nM
CNC(=O)c1cc(Oc2ccc3nc(Nc4ccccc4)ncc3c2)ccn1	> 10000 nM
CNC(=O)c1cc(Oc2ccc3nc(Nc4ccc(C(C)C)cc4)ncc3c2)ccn1	> 10000 nM

Biological target: T1, Serine/threonine-protein kinase B-raf
Test: Inhibition of N-terminus His6-tagged Braf V600E mutant expressed in insect Sf9 cells assessed as Mek phosphorylation after 2 hrs by ELISA
Details: not given
How it was run: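 Biochemical assay with the purified BrafV600E kinase domain, not the full-length protein.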

IC50	SMILES
180 nM	CNC(=O)c1cc(Oc2ccc3nc(Nc4cccc(Br)c4)ncc3c2)ccn1
8600 nM	O=C(NCCO)c1cc(Oc2ccc3nc(Nc4ccc(Br)cc4)ncc3c2)ccn1
70 nM	CNC(=O)c1cc(Oc2ccc3nc(Nc4cccc(OC(F)(F)F)c4)ncc3c2)ccn1
600 nM	CNC(=O)c1cc(Oc2ccc3nc(Nc4ccc(Oc5ccccc5)cc4)ncc3c2)ccn1
640 nM	CNC(=O)c1cc(Oc2ccc3nc(Nc4cccc(C(F)(F)F)c4)ncc3c2)ccn1
67 nM	CNC(=O)c1cc(Oc2ccc3nc(Nc4ccc(C(F)(F)F)cc4)ncc3c2)ccn1

The next lines start with the compound.

SMILES	IC50
CNC(=O)c1cc(Oc2ccc3nc(Nc4cccc(C(C)(C)C)c4)ncc3c2)ccn1	45 nM
CNC(=O)c1cc(Oc2ccc3nc(Nc4ccc(-c5cccnc5)cc4)ncc3c2)ccn1	25000 nM
CCc1ccccc1Nc1ncc2cc(Oc3ccnc(C(=O)NC)c3)ccc2n1	1300 nM
CNC(=O)c1cc(Oc2ccc3nc(Nc4ccccc4)ncc3c2)ccn1	2200 nM
CNC(=O)c1cc(Oc2ccc3nc(Nc4ccc(C(C)C)cc4)ncc3c2)ccn1	1 nM

Biological target: Vascular endothelial growth factor receptor 2 (Homo sapiens, UniProt P35968)
Sequence (P35968 whole entry): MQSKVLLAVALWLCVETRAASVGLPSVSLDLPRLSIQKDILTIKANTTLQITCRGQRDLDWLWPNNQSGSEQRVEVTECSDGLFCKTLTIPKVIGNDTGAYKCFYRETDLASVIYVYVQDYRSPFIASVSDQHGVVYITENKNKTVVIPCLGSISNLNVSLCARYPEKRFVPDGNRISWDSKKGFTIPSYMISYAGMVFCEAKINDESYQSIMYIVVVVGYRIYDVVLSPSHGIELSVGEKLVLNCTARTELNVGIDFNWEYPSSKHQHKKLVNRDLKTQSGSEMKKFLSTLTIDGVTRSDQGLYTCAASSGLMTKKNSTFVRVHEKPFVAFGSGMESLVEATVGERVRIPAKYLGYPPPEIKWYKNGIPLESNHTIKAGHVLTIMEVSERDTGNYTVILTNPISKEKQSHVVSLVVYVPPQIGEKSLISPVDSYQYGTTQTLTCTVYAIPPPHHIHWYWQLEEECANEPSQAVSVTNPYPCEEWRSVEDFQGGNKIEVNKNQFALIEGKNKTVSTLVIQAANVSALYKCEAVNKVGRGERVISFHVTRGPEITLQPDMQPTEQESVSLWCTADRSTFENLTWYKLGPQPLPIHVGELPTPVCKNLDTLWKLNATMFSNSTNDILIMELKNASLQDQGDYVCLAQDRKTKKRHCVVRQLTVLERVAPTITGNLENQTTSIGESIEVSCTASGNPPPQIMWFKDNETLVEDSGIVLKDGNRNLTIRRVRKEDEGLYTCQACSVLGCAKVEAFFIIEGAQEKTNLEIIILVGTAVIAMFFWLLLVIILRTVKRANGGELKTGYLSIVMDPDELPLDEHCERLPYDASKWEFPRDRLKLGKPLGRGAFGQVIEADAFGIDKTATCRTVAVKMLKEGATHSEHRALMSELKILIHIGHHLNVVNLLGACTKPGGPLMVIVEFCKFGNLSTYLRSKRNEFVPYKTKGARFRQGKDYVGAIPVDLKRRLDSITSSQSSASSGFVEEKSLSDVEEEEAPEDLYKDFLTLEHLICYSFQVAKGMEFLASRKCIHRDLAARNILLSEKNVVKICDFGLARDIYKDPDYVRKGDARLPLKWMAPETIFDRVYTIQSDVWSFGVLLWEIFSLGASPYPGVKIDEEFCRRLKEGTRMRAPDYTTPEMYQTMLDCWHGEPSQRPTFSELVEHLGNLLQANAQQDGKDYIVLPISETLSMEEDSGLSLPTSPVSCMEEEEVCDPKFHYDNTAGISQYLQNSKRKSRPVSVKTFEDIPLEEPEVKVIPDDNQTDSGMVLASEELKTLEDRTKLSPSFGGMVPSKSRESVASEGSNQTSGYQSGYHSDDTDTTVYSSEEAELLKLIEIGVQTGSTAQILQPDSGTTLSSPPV
Test: Inhibition of KDR
Details: not given
How it was run: (§1)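 Selectivity profiling panel of 50 kinases spanning RTKs, STKs, TKs and AGC kinases.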

IC50	SMILES
< 1000 nM	CNC(=O)c1cc(Oc2ccc3nc(Nc4cccc(C(C)(C)C)c4)ncc3c2)ccn1

Biological target: Macrophage colony-stimulating factor 1 receptor (Homo sapiens, UniProt P07333)
Sequence (P07333 whole entry): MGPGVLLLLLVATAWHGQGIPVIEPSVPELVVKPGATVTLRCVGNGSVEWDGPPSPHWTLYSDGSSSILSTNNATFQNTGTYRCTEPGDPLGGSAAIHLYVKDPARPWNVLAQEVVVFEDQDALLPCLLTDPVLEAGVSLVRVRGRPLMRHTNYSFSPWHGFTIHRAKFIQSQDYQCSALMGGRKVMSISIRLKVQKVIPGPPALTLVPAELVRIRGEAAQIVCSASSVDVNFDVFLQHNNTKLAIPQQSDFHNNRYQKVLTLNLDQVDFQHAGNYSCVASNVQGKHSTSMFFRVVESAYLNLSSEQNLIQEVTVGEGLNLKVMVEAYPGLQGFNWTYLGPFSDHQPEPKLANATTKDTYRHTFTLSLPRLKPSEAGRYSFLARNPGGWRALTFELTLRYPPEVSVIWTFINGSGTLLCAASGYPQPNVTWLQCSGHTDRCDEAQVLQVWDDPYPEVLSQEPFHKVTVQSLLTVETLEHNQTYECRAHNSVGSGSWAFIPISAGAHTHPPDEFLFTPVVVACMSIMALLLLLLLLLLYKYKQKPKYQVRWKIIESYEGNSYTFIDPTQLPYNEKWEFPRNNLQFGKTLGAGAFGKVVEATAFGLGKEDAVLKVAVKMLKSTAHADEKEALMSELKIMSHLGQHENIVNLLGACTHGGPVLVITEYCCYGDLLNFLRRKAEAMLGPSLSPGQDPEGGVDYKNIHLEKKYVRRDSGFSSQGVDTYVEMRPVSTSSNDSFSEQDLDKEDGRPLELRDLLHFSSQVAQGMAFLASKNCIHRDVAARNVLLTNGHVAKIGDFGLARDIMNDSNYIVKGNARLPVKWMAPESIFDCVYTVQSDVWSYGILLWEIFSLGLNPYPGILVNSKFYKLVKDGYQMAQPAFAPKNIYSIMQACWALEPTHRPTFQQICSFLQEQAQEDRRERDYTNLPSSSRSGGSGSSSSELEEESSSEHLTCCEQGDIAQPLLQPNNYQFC
Test: Inhibition of CSFR1
Details: not given
How it was run: as §1

IC50	SMILES
< 1000 nM	CNC(=O)c1cc(Oc2ccc3nc(Nc4cccc(C(C)(C)C)c4)ncc3c2)ccn1

Biological target: T2, Receptor-type tyrosine-protein kinase FLT3 (Homo sapiens, UniProt P36888)
T2 sequence (P36888 whole entry): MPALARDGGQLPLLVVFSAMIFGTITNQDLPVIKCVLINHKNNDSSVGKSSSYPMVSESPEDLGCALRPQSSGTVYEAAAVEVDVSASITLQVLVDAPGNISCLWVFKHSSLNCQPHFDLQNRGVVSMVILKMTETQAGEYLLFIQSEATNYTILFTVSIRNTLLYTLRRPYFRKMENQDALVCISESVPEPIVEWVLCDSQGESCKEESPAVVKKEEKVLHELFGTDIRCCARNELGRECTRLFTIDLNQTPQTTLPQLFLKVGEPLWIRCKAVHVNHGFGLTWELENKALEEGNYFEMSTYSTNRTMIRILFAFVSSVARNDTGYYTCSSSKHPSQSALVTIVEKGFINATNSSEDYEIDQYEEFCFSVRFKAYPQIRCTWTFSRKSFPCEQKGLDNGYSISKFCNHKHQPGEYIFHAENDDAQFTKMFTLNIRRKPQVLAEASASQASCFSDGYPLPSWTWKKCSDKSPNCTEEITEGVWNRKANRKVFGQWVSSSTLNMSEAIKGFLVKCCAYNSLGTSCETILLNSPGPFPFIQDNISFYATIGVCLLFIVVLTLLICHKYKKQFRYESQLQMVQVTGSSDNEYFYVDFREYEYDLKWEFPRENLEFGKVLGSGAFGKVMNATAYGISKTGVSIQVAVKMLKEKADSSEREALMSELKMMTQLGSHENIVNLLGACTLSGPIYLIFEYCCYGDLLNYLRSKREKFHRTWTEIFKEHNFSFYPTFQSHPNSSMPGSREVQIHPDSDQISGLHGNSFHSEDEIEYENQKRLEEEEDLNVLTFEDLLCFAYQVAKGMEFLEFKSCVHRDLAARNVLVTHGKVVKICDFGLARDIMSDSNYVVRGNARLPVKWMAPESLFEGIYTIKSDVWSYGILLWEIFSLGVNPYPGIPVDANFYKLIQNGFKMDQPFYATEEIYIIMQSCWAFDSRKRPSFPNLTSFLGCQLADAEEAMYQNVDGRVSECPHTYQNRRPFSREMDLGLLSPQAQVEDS
Test: Inhibition of Flt3
Details: not given
How it was run: as §1

IC50	SMILES
< 1000 nM	CNC(=O)c1cc(Oc2ccc3nc(Nc4cccc(C(C)(C)C)c4)ncc3c2)ccn1

System: not listed separately
Test: Apparent permeability from apical to basolateral side in human Caco2 cells
Format: ADME, cell-based
Details: Caco-2

Papp A→B	SMILES
< 1 ×10⁻⁶ cm/s	CNC(=O)c1cc(Oc2ccc3c(c2)nc(Nc2cccc(C(C)(C)C)c2)n3C)ccn1
< 1 ×10⁻⁶ cm/s	CNC(=O)c1cc(Oc2ccc3nc(Nc4cccc(Br)c4)ncc3c2)ccn1
< 1 ×10⁻⁶ cm/s	O=C(NCCO)c1cc(Oc2ccc3nc(Nc4ccc(Br)cc4)ncc3c2)ccn1
< 1 ×10⁻⁶ cm/s	CNC(=O)c1cc(Oc2ccc3nc(Nc4cccc(OC(F)(F)F)c4)ncc3c2)ccn1
< 1 ×10⁻⁶ cm/s	CNC(=O)c1cc(Oc2ccc3nc(Nc4ccc(Oc5ccccc5)cc4)ncc3c2)ccn1
< 1 ×10⁻⁶ cm/s	CNC(=O)c1cc(Oc2ccc3nc(Nc4cccc(C(F)(F)F)c4)ncc3c2)ccn1
< 1 ×10⁻⁶ cm/s	CNC(=O)c1cc(Oc2ccc3nc(Nc4ccc(C(F)(F)F)cc4)ncc3c2)ccn1

More lines, now with the values behind:

SMILES	Papp A→B
CNC(=O)c1cc(Oc2ccc3nc(Nc4cccc(C(C)(C)C)c4)ncc3c2)ccn1	< 1 ×10⁻⁶ cm/s
CNC(=O)c1cc(Oc2ccc3nc(Nc4ccc(-c5cccnc5)cc4)ncc3c2)ccn1	< 1 ×10⁻⁶ cm/s
CCc1ccccc1Nc1ncc2cc(Oc3ccnc(C(=O)NC)c3)ccc2n1	< 1 ×10⁻⁶ cm/s
CNC(=O)c1cc(Oc2ccc3nc(Nc4ccccc4)ncc3c2)ccn1	< 1 ×10⁻⁶ cm/s
CNC(=O)c1cc(Oc2ccc3nc(Nc4ccc(C(C)C)cc4)ncc3c2)ccn1	< 1 ×10⁻⁶ cm/s

Biological target: Tyrosine-protein kinase ABL1 (Homo sapiens, UniProt P00519)
Sequence (P00519 whole entry): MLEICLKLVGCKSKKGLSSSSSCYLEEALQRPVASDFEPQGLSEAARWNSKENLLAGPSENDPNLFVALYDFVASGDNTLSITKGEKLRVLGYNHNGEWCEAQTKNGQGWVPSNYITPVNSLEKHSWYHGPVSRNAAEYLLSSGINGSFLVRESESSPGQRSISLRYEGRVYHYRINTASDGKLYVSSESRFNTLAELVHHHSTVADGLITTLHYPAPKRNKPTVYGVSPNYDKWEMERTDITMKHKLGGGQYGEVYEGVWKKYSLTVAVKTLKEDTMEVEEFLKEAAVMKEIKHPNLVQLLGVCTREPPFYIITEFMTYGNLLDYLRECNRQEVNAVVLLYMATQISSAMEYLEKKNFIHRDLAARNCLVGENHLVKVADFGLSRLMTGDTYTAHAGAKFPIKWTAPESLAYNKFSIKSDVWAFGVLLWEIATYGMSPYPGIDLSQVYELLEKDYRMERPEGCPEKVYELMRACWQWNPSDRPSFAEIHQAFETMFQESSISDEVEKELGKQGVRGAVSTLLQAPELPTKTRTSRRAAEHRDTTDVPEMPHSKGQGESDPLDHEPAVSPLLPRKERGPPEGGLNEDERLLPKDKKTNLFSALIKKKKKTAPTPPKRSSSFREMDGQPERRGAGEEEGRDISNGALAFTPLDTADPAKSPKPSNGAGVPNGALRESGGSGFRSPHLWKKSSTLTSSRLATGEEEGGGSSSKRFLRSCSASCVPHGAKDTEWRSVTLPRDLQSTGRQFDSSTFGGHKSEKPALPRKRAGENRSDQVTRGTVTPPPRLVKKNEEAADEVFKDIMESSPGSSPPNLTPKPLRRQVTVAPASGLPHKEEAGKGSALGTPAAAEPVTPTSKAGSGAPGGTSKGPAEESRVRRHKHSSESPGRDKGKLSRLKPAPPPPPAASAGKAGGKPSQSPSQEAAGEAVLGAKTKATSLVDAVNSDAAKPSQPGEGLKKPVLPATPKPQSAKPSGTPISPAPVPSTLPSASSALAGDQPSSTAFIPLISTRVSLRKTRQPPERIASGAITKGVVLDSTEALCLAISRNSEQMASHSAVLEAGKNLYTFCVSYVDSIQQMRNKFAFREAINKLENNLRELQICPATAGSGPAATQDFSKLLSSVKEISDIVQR
Test: Inhibition of cABL
Details: not given
How it was run: as §1

IC50	SMILES
< 1000 nM	CNC(=O)c1cc(Oc2ccc3nc(Nc4cccc(C(C)(C)C)c4)ncc3c2)ccn1

System: not listed separately
Test: Solubility of the compound at pH 7
Format: physicochemical
Details: buffer

solubility	SMILES
< 1 µM	CNC(=O)c1cc(Oc2ccc3c(c2)nc(Nc2cccc(C(C)(C)C)c2)n3C)ccn1
< 1 µM	CNC(=O)c1cc(Oc2ccc3nc(Nc4cccc(Br)c4)ncc3c2)ccn1
< 1 µM	O=C(NCCO)c1cc(Oc2ccc3nc(Nc4ccc(Br)cc4)ncc3c2)ccn1
< 1 µM	CNC(=O)c1cc(Oc2ccc3nc(Nc4cccc(OC(F)(F)F)c4)ncc3c2)ccn1
< 1 µM	CNC(=O)c1cc(Oc2ccc3nc(Nc4ccc(Oc5ccccc5)cc4)ncc3c2)ccn1
< 1 µM	CNC(=O)c1cc(Oc2ccc3nc(Nc4cccc(C(F)(F)F)c4)ncc3c2)ccn1
< 1 µM	CNC(=O)c1cc(Oc2ccc3nc(Nc4ccc(C(F)(F)F)cc4)ncc3c2)ccn1

Continued, compound first:

SMILES	solubility
CNC(=O)c1cc(Oc2ccc3nc(Nc4cccc(C(C)(C)C)c4)ncc3c2)ccn1	< 1 µM
CNC(=O)c1cc(Oc2ccc3nc(Nc4ccc(-c5cccnc5)cc4)ncc3c2)ccn1	< 1 µM
CCc1ccccc1Nc1ncc2cc(Oc3ccnc(C(=O)NC)c3)ccc2n1	< 1 µM
CNC(=O)c1cc(Oc2ccc3nc(Nc4ccccc4)ncc3c2)ccn1	< 1 µM
CNC(=O)c1cc(Oc2ccc3nc(Nc4ccc(C(C)C)cc4)ncc3c2)ccn1	< 1 µM

Source: ChEMBL document CHEMBL1949510, “Design and synthesis of 6,6-fused heterocyclic amides as raf kinase inhibitors” (Bioorg Med Chem Lett, 2012)
